SMILES strings stand for the structures.

The species entered for series [1] is Homo sapiens. The series can be described thus: Selectivity for mGlu4 receptor (unknown origin) over mGlu8 receptor (unknown origin).
Series [2] is filed under the species Homo sapiens. Briefly: Selectivity for mGlu4 receptor (unknown origin) over mGlu7 receptor (unknown origin).
The species entered for series [3] is Homo sapiens. The series can be described thus: Selectivity for mGlu4 receptor (unknown origin) over mGlu6 receptor (unknown origin).
Series [4] in a line: Ratio of AUC (0 to 6 hrs) from CSF to plasma in Sprague-Dawley rat at 10 mg/kg, sc by quantitative microdialysis method. It counts as ADME, organism-based. On the set-up: dose 10 mg/kg, route subcutaneous. A digest of the protocol: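 Rats given 10 mg/kg SC, formulated in saline at pH 7.4 (N = 4). Plasma, CSF and brain were sampled over a 6 h time course starting at 0.5 h. Brain was homogenized without perfusion, so capillary blood was retained. Ratios were calculated from AUC0-6 of CSF or brain homogenate versus plasma.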

A short description of series [5]: AUC (infinity) in Sprague-Dawley rat at 10 mg/kg, po. The format is ADME, organism-based. Details: time infinity, dose 10 mg/kg, route oral. To be noted: plasma. A digest of the protocol: (§1)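 Plasma concentrations were followed over time. Pharmacokinetic parameters were derived by noncompartmental analysis and reported as means of N = 2 animals.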
The nature of series [6]: Fraction unbound in mouse brain homogenates. The format is ADME, tissue-based. The settings on record: brain homogenate.
Series [7] is described as follows: AUC (infinity) in Sprague-Dawley rat at 1 mg/kg, iv. It counts as ADME, organism-based. On the set-up: time infinity, dose 1 mg/kg, route intravenous. To be noted: plasma. A digest of the protocol:
as §1

Series [8] can be described thus: Kinetic aqueous solubility of the compound. The format is physicochemical. The settings on record: buffer; read-out: Kinetic_solubility. The gist of the method:
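Kinetic aqueous solubility determined in an assay developed and optimized for lipophilic compounds; detection limit 800 μM.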

Series [9] can be described thus: AUC (0 to 6 hrs) in Sprague-Dawley rat CSF at 10 mg/kg, sc by quantitative microdialysis method. It counts as ADME, organism-based. Details: time < 6 hr, dose 10 mg/kg, route subcutaneous. A digest of the protocol:
(§2)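 Rats dosed SC at 10 mg/kg with drug in saline at pH 7.4; plasma, CSF and brain homogenate sampled over a 6 h time course (0.5–6 h), N = 4. Brain not perfused before homogenization. AUC0-6 computed from the concentration–time profiles.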

The nature of series [10]: Ratio of AUC (0 to 6 hrs) from brain to plasma in Sprague-Dawley rat at 10 mg/kg, sc by quantitative microdialysis method. The format is ADME, organism-based. Details: dose 10 mg/kg, route subcutaneous. To be noted: in vivo.
Series [11] deals with Brain. The series can be described thus: Drug uptake in Sprague-Dawley rat brain at 10 mg/kg, sc after 4 hrs by quantitative microdialysis method. The format is ADME, organism-based. On the set-up: dose 10 mg/kg, route subcutaneous. The settings on record: in vivo. A digest of the protocol:
as §2

The nature of series [12]: Drug uptake in rat Sprague-Dawley ECF at 10 mg/kg, sc after 60 mins by quantitative microdialysis method. It counts as ADME, organism-based. Details: dose 10 mg/kg, route subcutaneous. The settings on record: read-out: Drug uptake. The gist of the method: (§3)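 Rat in vivo microdialysis with a MetaQuant probe at a low flow rate of 0.1 μL/min after SC doses of 10 or 30 mg/kg. Brain ECF dialysate and plasma concentrations followed over time. ECF values corrected for 96% in vivo probe recovery.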

Series [13] relates to Liver microsome. The series can be described thus: Intrinsic clearance in human liver microsomes. The format is ADME.
For series [14], the system named is Liver microsome. Briefly: Intrinsic clearance in rat liver microsomes. It counts as ADME.
The nature of series [15]: Lipophilicity, log D of the compound at pH 7.4. It counts as physicochemical. The settings on record: buffer.
Series [16] in a line: Fraction unbound in rat plasma. The format is ADME, cell-free.
For series [17], the system named is MDR1. The series can be described thus: Apparent permeability from basolateral to apical side in MDCK cells expressing MDR1. The settings on record: dog. It counts as ADME, cell-based, Canis lupus familiaris. A digest of the protocol:
(§4)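 Bidirectional transport across MDCK/MDR1 monolayers, apparent permeability measured A→B and B→A. The B→A/A→B ratio is used as an indicator of P-gp substrate behaviour.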

A short description of series [18]: Cmax in Sprague-Dawley rat at 10 mg/kg, po. The format is ADME, organism-based. On the set-up: dose 10 mg/kg, route oral. To be noted: in vivo. A digest of the protocol: (§5)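 SD rats given IV (1 mg/kg) or oral (10 mg/kg) doses as a solution in saline buffered to pH 7.4, dose volume 5 mL/kg, N = 2. Plasma concentration–time profiles analysed by noncompartmental analysis; reported values are means.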

The nature of series [19]: Half life in Sprague-Dawley rat plasma at 10 mg/kg, sc by quantitative microdialysis method. The format is ADME, organism-based. On the set-up: dose 10 mg/kg, route subcutaneous. A digest of the protocol:
as §2

Series [20] in a line: Plasma clearance in Sprague-Dawley rat at 1 mg/kg, iv. The format is ADME, organism-based. Details: dose 1 mg/kg, route intravenous. The gist of the method:
as §5

Series [21] is described as follows: Half life in Sprague-Dawley rat at 1 mg/kg, iv. Details: dose 1 mg/kg, route intravenous. The format is ADME, organism-based. The settings on record: in vivo. The gist of the method:
as §5

A short description of series [22]: Fraction unbound in human plasma. It counts as ADME, cell-free.
In series [23] the test system is Brain. The series can be described thus: Drug uptake in Sprague-Dawley rat brain at 10 mg/kg, sc after 30 mins by quantitative microdialysis method. Details: dose 10 mg/kg, route subcutaneous. It counts as ADME, organism-based. The settings on record: in vivo, 0.5 h. A digest of the protocol:
as §2

Series [24] can be described thus: Plasma concentration in Sprague-Dawley rat at 10 mg/kg, sc after 60 mins by quantitative microdialysis method. The format is ADME, organism-based. Details: dose 10 mg/kg, route subcutaneous. The gist of the method: as §3
Series [25] in a line: Passive apparent permeability of the compound by PAMPA. The format is ADME.
In series [26] the target is Metabotropic glutamate receptor 4 (Homo sapiens, UniProt Q14833). The series can be described thus: Displacement of [3H]-L-AP4 from human mGlu4 receptor.
The nature of series [27]: Thermodynamic solubility of the compound at pH 7.4. It counts as physicochemical. The settings on record: buffer, read-out: Therm_solubility.
A short description of series [28]: Volume of distribution at steady state in Sprague-Dawley rat at 1 mg/kg, iv. The format is ADME, organism-based. On the set-up: dose 1 mg/kg, route intravenous. The settings on record: in vivo, read-out: Vdss. A digest of the protocol: as §5
A short description of series [29]: Plasma concentration in Sprague-Dawley rat at 30 mg/kg, sc after 60 mins by quantitative microdialysis method. It counts as ADME, organism-based. Details: dose 30 mg/kg, route subcutaneous. A digest of the protocol:
as §3

The nature of series [30]: Fraction unbound in rat brain homogenates. The format is ADME, tissue-based. To be noted: brain homogenate.
The test system of series [31] is Brain. The series can be described thus: Drug uptake in Sprague-Dawley rat brain at 10 mg/kg, sc after 6 hrs by quantitative microdialysis method. The format is ADME, organism-based. On the set-up: dose 10 mg/kg, route subcutaneous. To be noted: in vivo. A digest of the protocol: as §2
Series [32] is described as follows: Oral bioavailability in Sprague-Dawley rat at 10 mg/kg. The format is ADME, organism-based. To be noted: in vivo. A digest of the protocol: as §5
Series [33] concerns Plasma. Briefly: Plasma concentration in Sprague-Dawley rat at 10 mg/kg, sc after 0.5 to 6 hrs by quantitative microdialysis method. Details: dose 10 mg/kg, route subcutaneous. The settings on record: in vivo. The format is ADME, organism-based. The gist of the method: as §2
For series [34], the system named is Brain. Briefly: AUC (0 to 6 hrs) in Sprague-Dawley rat brain at 10 mg/kg, sc by quantitative microdialysis method. It counts as ADME, organism-based. Details: time < 6 hr, dose 10 mg/kg, route subcutaneous. To be noted: in vivo. A digest of the protocol: as §2
A further series addresses hERG (KCNH2) (Homo sapiens, UniProt Q12809). Briefly: Inhibition of human ERG channel at 30 uM by ionworks assay.
In series [35] the test system is MDR1. Briefly: Apparent permeability from apical to basolateral side in MDCK cells expressing MDR1. The settings on record: dog. The format is ADME, cell-based, Canis lupus familiaris. A digest of the protocol: as §4
For series [36], the system named is Plasma. Briefly: Maximum unbound concentration in Sprague-Dawley rat plasma at 10 mg/kg, sc after 0.5 hrs by quantitative microdialysis method. To be noted: in vivo.
The nature of series [37]: Fraction unbound in mouse plasma. It counts as ADME, cell-free.
A further series deals with HepG2. Briefly: Cytotoxicity against human HepG2 cells by luminescence assay. It counts as cell-based.
Series [38] can be described thus: AUC (0 to 6 hrs) in Sprague-Dawley rat plasma at 10 mg/kg, sc by quantitative microdialysis method. It counts as ADME, organism-based. Details: time < 6 hr, dose 10 mg/kg, route subcutaneous. The gist of the method: as §2
Series [39] is described as follows: Drug uptake in Sprague-Dawley rat ECF at 30 mg/kg, sc after 60 mins by quantitative microdialysis method. It counts as ADME, organism-based. On the set-up: dose 30 mg/kg, route subcutaneous. To be noted: read-out: Drug uptake. The gist of the method: as §3
A short description of series [40]: Tmax in Sprague-Dawley rat at 10 mg/kg, po. It counts as ADME, organism-based. Details: dose 10 mg/kg, route oral. The settings on record: in vivo. A digest of the protocol: as §5
A short description of series [41]: Drug uptake in Sprague-Dawley rat CSF at 10 mg/kg, sc after 6 hrs by quantitative microdialysis method. The format is ADME, organism-based, Cerebrospinal fluid. To be noted: read-out: Drug uptake. Details: dose 10 mg/kg, route subcutaneous. The gist of the method:
as §2

Chain of hERG (KCNH2) (Q12809 whole entry): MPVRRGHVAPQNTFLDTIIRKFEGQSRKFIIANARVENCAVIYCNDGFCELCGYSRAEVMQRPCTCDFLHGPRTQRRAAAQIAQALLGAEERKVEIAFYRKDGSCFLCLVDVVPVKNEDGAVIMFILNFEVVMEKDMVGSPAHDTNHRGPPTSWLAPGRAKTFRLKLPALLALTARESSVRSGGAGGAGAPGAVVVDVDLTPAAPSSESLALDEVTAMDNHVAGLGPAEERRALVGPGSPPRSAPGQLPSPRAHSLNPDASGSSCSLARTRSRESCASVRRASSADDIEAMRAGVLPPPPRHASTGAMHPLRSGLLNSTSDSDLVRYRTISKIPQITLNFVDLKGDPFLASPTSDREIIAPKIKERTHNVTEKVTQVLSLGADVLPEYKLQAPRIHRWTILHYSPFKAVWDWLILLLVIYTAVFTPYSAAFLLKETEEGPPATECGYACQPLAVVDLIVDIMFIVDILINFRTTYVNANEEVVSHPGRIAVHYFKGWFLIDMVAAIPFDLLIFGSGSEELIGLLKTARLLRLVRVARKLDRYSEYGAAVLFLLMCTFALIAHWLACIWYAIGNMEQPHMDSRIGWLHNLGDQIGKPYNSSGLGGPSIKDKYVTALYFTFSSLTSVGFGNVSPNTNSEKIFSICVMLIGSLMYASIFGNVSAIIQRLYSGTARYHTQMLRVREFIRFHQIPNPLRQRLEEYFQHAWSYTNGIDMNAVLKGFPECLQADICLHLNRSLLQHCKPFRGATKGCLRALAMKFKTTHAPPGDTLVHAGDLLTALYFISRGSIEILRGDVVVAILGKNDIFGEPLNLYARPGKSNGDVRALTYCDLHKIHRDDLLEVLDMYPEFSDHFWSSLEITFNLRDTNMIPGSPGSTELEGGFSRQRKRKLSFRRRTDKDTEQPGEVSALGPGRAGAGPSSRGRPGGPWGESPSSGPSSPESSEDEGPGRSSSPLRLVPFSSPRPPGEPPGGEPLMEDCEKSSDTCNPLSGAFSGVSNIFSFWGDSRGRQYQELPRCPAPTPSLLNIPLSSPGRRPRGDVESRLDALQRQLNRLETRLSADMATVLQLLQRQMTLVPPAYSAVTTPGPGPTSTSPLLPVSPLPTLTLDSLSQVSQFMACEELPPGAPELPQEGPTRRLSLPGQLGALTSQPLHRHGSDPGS
Chain of Metabotropic glutamate receptor 4 (Q14833 whole entry): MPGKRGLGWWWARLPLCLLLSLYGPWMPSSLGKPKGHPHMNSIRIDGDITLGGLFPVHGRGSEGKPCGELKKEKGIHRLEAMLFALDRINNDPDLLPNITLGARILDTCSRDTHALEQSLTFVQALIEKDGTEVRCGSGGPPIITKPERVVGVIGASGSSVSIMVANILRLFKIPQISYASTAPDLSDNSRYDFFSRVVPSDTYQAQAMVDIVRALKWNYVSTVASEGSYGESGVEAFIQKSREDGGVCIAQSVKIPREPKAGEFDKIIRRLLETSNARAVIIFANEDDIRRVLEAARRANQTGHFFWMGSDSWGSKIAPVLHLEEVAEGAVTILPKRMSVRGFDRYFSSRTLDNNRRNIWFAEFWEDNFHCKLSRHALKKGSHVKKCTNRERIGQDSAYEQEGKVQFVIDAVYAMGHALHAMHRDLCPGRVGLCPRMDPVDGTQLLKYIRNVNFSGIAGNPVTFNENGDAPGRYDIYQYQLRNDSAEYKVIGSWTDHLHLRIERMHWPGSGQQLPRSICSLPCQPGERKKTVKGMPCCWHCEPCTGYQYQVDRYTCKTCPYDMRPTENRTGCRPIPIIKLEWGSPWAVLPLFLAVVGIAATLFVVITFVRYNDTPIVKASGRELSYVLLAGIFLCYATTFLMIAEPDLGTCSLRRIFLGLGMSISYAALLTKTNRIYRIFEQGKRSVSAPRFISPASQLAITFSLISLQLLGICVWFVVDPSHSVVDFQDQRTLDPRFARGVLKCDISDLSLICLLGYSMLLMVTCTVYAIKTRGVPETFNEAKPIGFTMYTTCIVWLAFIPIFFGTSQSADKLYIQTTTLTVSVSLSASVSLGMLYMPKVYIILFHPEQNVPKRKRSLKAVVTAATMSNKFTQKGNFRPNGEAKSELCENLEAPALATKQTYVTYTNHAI

Regarding `N[C@@H](CCP(=O)(O)C(O)c1ccc(OCC(=O)O)cc1)C(=O)O` (stereo partly specified), the Selectivity ratio was found to be 300 in the series listed under Homo sapiens [1], 100 in the series filed under Homo sapiens [2] and 40 in the series listed under Homo sapiens [3].
Regarding `COc1cc(C(O)P(=O)(O)CC[C@H](N)C(=O)O)cc([N+](=O)[O-])c1O` (mixture of isomers), the results for the “Ratio AUC” value in series [4] and in series [10] were 12% and 2.4%, respectively. Moreover, the results for the AUC(0-inf) in series [5] and in series [7] were 200 ng·h/mL and 2800 ng·h/mL, respectively. Further, the free fraction (fraction unbound) was over 0.99 in series [6]; over 0.99 in [16]; 0.73 in series [22]; over 0.99 in series [30]; over 0.99 in [37]. In addition, in [8], the solubility kinetic was over 800 µM. Besides, the Selectivity ratio worked out at 30 in the series filed under Homo sapiens [1], 25 in the series listed under Homo sapiens [2] and 1 in the series filed under Homo sapiens [3]. The AUC(0-t) at 6 h was determined as 3500 ng·h/mL in series [9] and 30000 ng·h/mL in series [38]. In addition, the figures for the Drug uptake in the series with Brain [11], with Brain [23] and in the series with Brain [31] were 0.08 µM, 1 µM and 0.4 µM, respectively. The concentration at 1 h in series [12] is 1.8 µM; in series [24], 31 µM; in [29], 114 µM; in series [39] it was 9.8 µM. The CLH in the series with Liver microsome [13] stood at 0.1 L/min; with Liver microsome [14], 3.1 mL/min. Moreover, the logD in series [15] was -0.7. The Papp B→A in the series on MDR1 [17] was 0.5 ×10⁻⁶ cm/s. Also, the Cmax in series [18] amounted to 92 ng/mL. The half-life in [19] is 20 min; in series [21] it was 18 min. Besides, the clearance in series [20] amounted to 6.2 mL/min/kg. Also, the Papp in series [25] is under 0.1 ×10⁻⁶ cm/s. Besides, the IC50 in [26] turned out to be 8.6 µM. Further, the solubility thermodynamic in series [27] was over 1800 µg/mL. For the same compound, the Vd in series [28] was 0.1 L/kg. The compound further displayed a bioavailability in [32] of 0.8%. In the series with Plasma [33], this compound had a Cp of 150 ng/mL. Moreover, the AUC in the series on Brain [34] came to 0.7 µg·h/g. The compound also registered an inhibition at 30 µM on hERG (KCNH2) of 14%. For the same compound, the Papp A→B with MDR1 [35] amounted to 0.2 ×10⁻⁶ cm/s. For the same compound, the “Cp(f)” value in the series with Plasma [36] was found to be 55.2 µM. Also, in the series with HepG2, the Activity entry is on record as “Non-toxic”. The Tmax in series [40] amounted to 84 min. For the same compound, the concentration at 6 h in series [41] was 0.7 µM.

Source of the values: ChEMBL document CHEMBL3112398, “Qualification of LSP1-2111 as a Brain Penetrant Group III Metabotropic Glutamate Receptor Orthosteric Agonist” (ACS Med Chem Lett, 2014).
